Assay results taken from PMC11909274 (Nature Communications, 2025).

What was measured:
[1] = test system: CHP-212-R(mix) and resistant monoclonal sublines R1-R6 (heterozygous USP7 V517F); test: Cell viability assay; conditions: for sensitivity of the resistant cells to other agents: SRB, 3 days exposure (Fig. 1d)
[2] = test system: c-caspase-3, c-caspase-7, c-PARP, p53, p21, Rad18, DNMT1, UHRF1 in CHP-212 resistant variants; format: cell-based, human; conditions: resistant variants relative to the parent cells, 48 h, Western blotting
How it was run: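 CHP-212 parental and resistant cells were treated with test compound, 48 h for caspase-3/-7, cleaved caspases and PARP1, or 24 h for p53, p21, Rad18, DNMT1 and UHRF1. Lysis was in SDS buffer (50 mM Tris-HCl pH 6.8, 2% SDS, 100 mM DTT) with 15 min boiling, followed by SDS-PAGE on 7.5–12.5% gels. Primary antibodies were used at 1:1000 with HRP secondaries. Blots were repeated three times.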

CHP-212 R(mix) cells = test: Cell cycle distribution by flow cytometry; format: cell-based, human; conditions: 24 h treatment
V517F^CD = V517F^CD (Homo sapiens, UniProt Q93009, V517F); test: Isothermal titration calorimetry; format: binding; conditions: ITC, compared to the control groups (WT)
Chain of V517F^CD (Q93009 208-560 V517F): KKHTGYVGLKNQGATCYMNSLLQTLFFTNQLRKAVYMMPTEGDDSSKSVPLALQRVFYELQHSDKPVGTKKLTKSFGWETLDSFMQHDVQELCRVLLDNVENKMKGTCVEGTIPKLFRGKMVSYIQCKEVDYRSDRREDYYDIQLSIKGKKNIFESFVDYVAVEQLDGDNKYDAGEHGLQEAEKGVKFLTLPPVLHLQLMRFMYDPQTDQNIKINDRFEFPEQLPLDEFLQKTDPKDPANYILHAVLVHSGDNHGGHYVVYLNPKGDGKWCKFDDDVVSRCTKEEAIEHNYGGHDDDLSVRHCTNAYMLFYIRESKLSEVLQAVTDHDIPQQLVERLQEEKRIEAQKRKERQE

[3] = test system: USP4, USP8, USP9X, USP12, USP15, and USP34; conditions: cited from earlier work
V517I^CD = V517I^CD (Homo sapiens, UniProt Q93009, V517I); test: Isothermal titration calorimetry; format: binding; conditions: ITC
Chain of V517I^CD (Q93009 208-560 V517I): as the sequence (Q93009 208-560 V517F) above, with F310I counted along it
How it was run: (§1)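 His-tagged USP7 catalytic-domain mutants were expressed from pET28 in E. coli BL21(DE3), induced with 0.5 mM IPTG overnight at 17 °C, then purified by Ni–NTA and desalting. Protein was titrated with test compound on a MicroCal PEAQ-ITC at 25 °C, using an initial 0.5 μL injection then 20 injections of 2 μL. Kd came from a single-site binding model fit.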

V517Y^CD = V517Y^CD (Homo sapiens, UniProt Q93009, V517Y); test: Isothermal titration calorimetry; format: binding; conditions: ITC, USP7_V517Y^CD
Chain of V517Y^CD (Q93009 208-560 V517Y): as the sequence (Q93009 208-560 V517F) above, with F310Y counted along it
How it was run: as §1

USP7_V517F^CD = USP7_V517F^CD (Homo sapiens, UniProt Q93009, V517F); test: Ub-AMC in vitro enzyme assay; format: biochemical; conditions: 50 nM USP7_V517F^CD, up to 0.5 μM USP7-797 or 1 μM FT671
Chain of USP7_V517F^CD (Q93009 208-560 V517F): as the sequence (Q93009 208-560 V517F) above

V517G^CD = V517G^CD (Homo sapiens, UniProt Q93009, V517G); test: Isothermal titration calorimetry; format: binding; conditions: ITC, USP7_V517G^CD
Chain of V517G^CD (Q93009 208-560 V517G): as the sequence (Q93009 208-560 V517F) above, with F310G counted along it
How it was run: as §1

[4] = test system: CHP-212.V517F.KI#1 and CHP-212.V517F.KI#2 cells; test: Cell viability assay; format: cell-based, human; conditions: CHP-212 V517F knock-in vs WT
Capan-1.V517F.OE cells = conditions: Capan-1.V517F.OE vs WT.OE
V517A^CD = V517A^CD (Homo sapiens, UniProt Q93009, V517A); test: Isothermal titration calorimetry; format: binding; conditions: ITC
Chain of V517A^CD (Q93009 208-560 V517A): as the sequence (Q93009 208-560 V517F) above, with F310A counted along it
How it was run: as §1

[5] = test system: LNCaP V517F.KI#1 and V517F.KI#2 cells; test: Cell viability assay; format: cell-based, human; conditions: LNCaP.V517F.KI vs WT

NS(=O)(=O)OC[C@@H]1C[C@@H](n2ccc3c(N[C@H]4CCc5ccccc54)ncnc32)C[C@@H]1O [MLN4924]
sensitivity of the resistant cells to other agents [1]: maintained sensitivity

CC[C@]1(O)C[C@H]2CN(CCc3c([nH]c4ccccc34)[C@@](C(=O)OC)(c3cc4c(cc3OC)N(C=O)[C@H]3[C@@](O)(C(=O)OC)[C@H](OC(C)=O)[C@]5(CC)C=CCN6CC[C@]43[C@@H]65)C2)C1 [VCR]
sensitivity of the resistant cells to other agents [1]: maintained sensitivity

O=C(C[C@@H](C(F)F)n1ccc(F)n1)N1CCC(O)(Cn2cnc3c(cnn3-c3ccc(F)cc3)c2=O)CC1 [FT671]
activation of apoptosis-related proteins (c-caspase-3, c-caspase-7, c-PARP) [2]: reduced activation
cell-cycle distribution of resistant variants (CHP-212 R(mix) cells): not profoundly altered
fold decreased binding affinity of USP7_V517F (V517F^CD): 67 fold
response of other USP family members to FT671 [3]: resistant
affinity compared to wild-type USP7 (V517I^CD): remain essentially unchanged
affinity compared to wild-type USP7 (V517Y^CD): decreases significantly
inhibition of V517F enzyme activity (USP7_V517F^CD): failed to inhibit
affinity compared to wild-type USP7 (V517G^CD): remain essentially unchanged
fold reduction in sensitivity / higher IC50 than parental cells ([1]; resistant sublines vs parental CHP-212 cells): 83–213 fold
sensitivity reduction [4]: 88–106 fold
fold higher IC50 (Capan-1.V517F.OE cells): 48 fold
affinity compared to wild-type USP7 (V517A^CD): remain essentially unchanged
sensitivity reduction [5]: 121- to 146 fold

CC(C)C[C@H](NC(=O)[C@H](Cc1ccccc1)NC(=O)c1cnccn1)B(O)O [bortezomib]
sensitivity of the resistant cells to other agents [1]: maintained sensitivity

COc1cccc2c1C(=O)c1c(O)c3c(c(O)c1C2=O)C[C@@](O)(C(=O)CO)C[C@@H]3O[C@H]1C[C@H](N)[C@H](O)[C@H](C)O1 [Adriamycin]
sensitivity of the resistant cells to other agents [1]: maintained sensitivity

COc1ncnc(C2CC2)c1-c1ncc2cnn(Cc3ccc(-c4nc(C(F)(F)F)cn4C(C)C)cc3)c2n1 [KSQ4279]
sensitivity of the resistant cells to other agents [1]: maintained sensitivity

CC(=O)O[C@H]1C(=O)[C@@]2(C)[C@H]([C@H](OC(=O)c3ccccc3)[C@]3(O)C[C@H](OC(=O)[C@H](O)[C@@H](NC(=O)c4ccccc4)c4ccccc4)C(C)=C1C3(C)C)[C@]1(OC(C)=O)CO[C@@H]1C[C@@H]2O [Taxol]
sensitivity of the resistant cells to other agents [1]: maintained sensitivity
